Sampled rows, rich in hits. Any-hit rate of the full collection: about 5.4%.
Ecoli tolC – growth inhibitors of E. coli tolC mutant, primary screen, strain BW25113 ΔtolC::kan, 384-well; OD615; growth inhibition, % at 10 µM (by protocol); 2.2% of 65,000 active; AID 573, 2007;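 active means growth inhibition at or above a cutoff equal to the mean over every tested compound plus 3 SD, cut at about 60% in these data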;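 further: growth measured after 20 h incubation at 37 °C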
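Material: E. coli BW25113 ΔtolC::kan, tolC deletion mutant strain. Measure: percent growth inhibition. Schedule: 37 °C, 20 h exposure. Doses: single-point testing at 10 µM. Signal: A615 absorbance measurement. Buffer or medium: kanamycin-containing LB broth (50 µg/mL).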
PostGolgi ctrl – growth inhibition of yeast control strain, primary screen, counter-screen for post-Golgi transport modulator project; inhibition, % at 10 µM; 5% of 98,000 active; AID 738, 2007; efflux-deficient yeast background strain, growth absorbance A615, 16 h
E coli WT exp – growth inhibitors of wild-type E. coli, primary screen, strain BW25113, expanded library, OD600; OD600 absorbance; 0.15% of 98,000 active; growth inhibition, % at 100 µM;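 active means growth inhibition above about 50% at one test dose, limit read from the data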;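 further: growth measured after 20 h incubation at 37 °C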
HePTP inhibitor – inhibitors of human HePTP phosphatase, primary screen, biochemical, absorbance, leukemia target; Tyrosine-protein phosphatase non-receptor type 7 (Homo sapiens), P35236; recombinant HePTP phosphatase activity, OD absorbance; inhibition, % at 20 µM; 0.64% of 110,000 active; AID 521, 2006; in the data active means inhibition above about 50%
PLAP act – PLAP enzyme activators, biochemical, luminescence, HTS; AID 696, 2007; 1.2% of 96,000 active; activation fold at 20 µM; Alkaline phosphatase, placental type (Homo sapiens), P05187; purified PLAP enzyme, luminescent substrate read-out; stronger effect = higher value; in the data active means activation fold above about 2
Target sequence (P05187 whole entry, looked up): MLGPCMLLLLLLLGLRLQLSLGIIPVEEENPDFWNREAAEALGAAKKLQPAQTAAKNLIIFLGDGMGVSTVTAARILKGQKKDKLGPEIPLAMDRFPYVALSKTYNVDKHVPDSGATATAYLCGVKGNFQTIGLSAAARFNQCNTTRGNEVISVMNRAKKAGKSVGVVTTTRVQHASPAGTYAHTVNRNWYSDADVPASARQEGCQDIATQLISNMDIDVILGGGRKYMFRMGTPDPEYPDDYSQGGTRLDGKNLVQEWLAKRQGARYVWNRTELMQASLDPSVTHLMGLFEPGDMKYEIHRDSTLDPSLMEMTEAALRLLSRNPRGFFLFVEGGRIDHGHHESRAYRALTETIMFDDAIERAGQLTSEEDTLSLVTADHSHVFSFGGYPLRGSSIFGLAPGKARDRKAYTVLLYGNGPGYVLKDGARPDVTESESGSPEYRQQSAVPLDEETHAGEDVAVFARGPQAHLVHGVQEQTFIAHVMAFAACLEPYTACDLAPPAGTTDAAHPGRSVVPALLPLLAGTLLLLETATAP
PostGolgi yeast – phenotypic screen on post-Golgi transport, primary screen | post-Golgi transport phenotypic cell assay | AID 739, 2007 | 0.9% of 98,000 active | inhibition, % at 10 µM;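 further: yeast cells grown in 1536-well plates; yeast grown about 18 h at 30C before absorbance read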
Of the large screens only hits and unclear results are named; the others gave an inactive call. Unless noted, no stated cut-off is given here; in the data, active means inhibition above about 30%; inactive means the rest.

O=C(CSC1=NCCS1)Nc1cccc(C(F)(F)F)c1	none (no result: Ecoli tolC, PostGolgi ctrl, E coli WT exp, PLAP act, PostGolgi yeast)
Cc1nc2cc(-c3ccccc3)[nH]n2c(=O)c1Cl	none (no result: Ecoli tolC, PostGolgi ctrl, E coli WT exp, PLAP act, PostGolgi yeast)
CCOC(=O)Cc1c(C)nc2c(-c3ccc(Cl)cc3)c[nH]n2c1=O	Ecoli tolC 99
O=S(=O)(Nc1cccc(-c2cn3ccsc3n2)c1)c1ccc(F)cc1	PostGolgi ctrl 40.3
O=[N+]([O-])c1ccccc1N/N=C/c1c[nH]c2ccccc12	none (no result: Ecoli tolC, HePTP inhibitor)
COc1ccc(NS(=O)(=O)c2cc([N+](=O)[O-])ccc2N/N=C\c2c(C)[nH]c3ccccc23)cc1	none (no result: Ecoli tolC, HePTP inhibitor)
CCOc1cc(S(=O)(=O)NCc2ccccn2)c(C)cc1C	PLAP act 2.2
CC1=CC(=O)C=C/C1=N\OS(=O)(=O)c1ccccc1	none (no result: Ecoli tolC, PostGolgi ctrl, E coli WT exp, PLAP act, PostGolgi yeast)
O=C(CS(=O)(=O)c1ccccc1)Nc1nc(-c2ccccc2)cs1	Ecoli tolC 100, PostGolgi ctrl 41
COc1ccc(/C=C2/N=C(c3cccc(C)c3)N(c3ccc(O)cc3)C2=O)cc1OC	none (no result: Ecoli tolC, PostGolgi ctrl, E coli WT exp, PLAP act, PostGolgi yeast)
CCN1/C(=C/c2ccc3cccc(C)c3[n+]2CC)Sc2ccccc21	PostGolgi ctrl 98.3, E coli WT exp 72.0 (no result: Ecoli tolC, HePTP inhibitor)
CCOc1ccccc1NC(=O)CN(c1ccc(C)cc1)S(C)(=O)=O	none (no result: Ecoli tolC, PostGolgi ctrl, E coli WT exp, PLAP act, PostGolgi yeast)
CC(=O)c1cccc(NC(=O)c2cncc(Br)c2)c1	none (no result: Ecoli tolC, PostGolgi ctrl, E coli WT exp, PLAP act, PostGolgi yeast)
COc1cc(C2C(C(=O)c3ccco3)=C(O)C(=O)N2c2cc(C)on2)cc(Br)c1O (stereo not given)	none
Cn1cc(Br)c(C(=O)NNC(=O)c2cccc(Br)c2)n1	PLAP act 2.3 (no result: Ecoli tolC, HePTP inhibitor)
CCN(CC)CCOc1c(Br)ccc2c1sc1nc3n(c(=O)c12)CCC3	none
CCN(Cc1cc2cccc(C)c2[nH]c1=O)C(=O)c1ccccc1OC	none (no result: PostGolgi ctrl, E coli WT exp, PostGolgi yeast)
Cc1ccc(OCC(=O)NC23CC4CC(CC(C4)C2)C3)cc1	none (no result: Ecoli tolC, PostGolgi ctrl, E coli WT exp, PLAP act, PostGolgi yeast)
O=S(=O)(Nc1cccc(-c2cn3ccccc3n2)c1)c1ccc(-c2ccccc2)cc1	none (no result: Ecoli tolC, PostGolgi ctrl, E coli WT exp, PLAP act, PostGolgi yeast)
CC(=O)N=c1sc2ccccc2n1C	none
O=C1CCC(/C=C/c2ccccc2)=NN1Cc1ccc(Cl)c(Cl)c1	PostGolgi ctrl 60.2 (no result: Ecoli tolC, HePTP inhibitor)
COc1ccc(/C=C(/C(=O)Nc2ccccc2C(=O)N2CCCC2)c2ccccc2)cc1	PostGolgi ctrl 35.6 (no result: Ecoli tolC, HePTP inhibitor)
CCOC(=O)C1CCN(C(=O)c2cc(C(=O)OC)cc([N+](=O)[O-])c2)CC1	none (no result: Ecoli tolC, PostGolgi ctrl, E coli WT exp, PLAP act, PostGolgi yeast)
O=C1/C(=C\c2ccc(-c3ccc([N+](=O)[O-])cc3Br)o2)SC(=S)N1c1ccccc1	none (no result: Ecoli tolC, PostGolgi ctrl, E coli WT exp, PLAP act, PostGolgi yeast)
COc1ccccc1NS(=O)(=O)c1cc([N+](=O)[O-])ccc1N/N=C/c1c[nH]c2ccccc12	PostGolgi ctrl 31 (no result: Ecoli tolC, HePTP inhibitor)
O=c1c(Cl)c(Cl)cnn1Cc1ccccc1Cl	none (no result: Ecoli tolC, PostGolgi ctrl, E coli WT exp, PLAP act, PostGolgi yeast)
CCn1c(=O)c2c3c(sc2n2c(=S)[nH]nc12)CCC3	none (no result: Ecoli tolC, HePTP inhibitor)
COc1cc(C2C(C(=O)c3ccc(C)o3)=C(O)C(=O)N2c2cc(C)on2)cc(Br)c1O (stereo not given)	Ecoli tolC 65.4
Cc1cc(C)n(-c2nc(NC(C)(C)C)nc(NC(C)(C)C)n2)n1	PostGolgi ctrl 41.1
CCCCSCc1nc2c(c(=O)[nH]1)C1(CCCC1)Cc1ccccc1-2	none (no result: Ecoli tolC, PostGolgi ctrl, E coli WT exp, PLAP act, PostGolgi yeast)
CN(C)Cc1nc2c(c(=O)[nH]1)C1(CCCCC1)Cc1ccccc1-2	Ecoli tolC 61.8
CSc1ccc(/C=C2/SC(NC(C)=O)=NC2=O)cc1	none (no result: Ecoli tolC, PostGolgi ctrl, E coli WT exp, PLAP act, PostGolgi yeast)
CCOC(=O)C(=Cc1cc(OC)c(OC)cc1Br)C(=O)OCC	none (no result: Ecoli tolC, PostGolgi ctrl, E coli WT exp, PLAP act, PostGolgi yeast)
CCOC(=O)N1CCC(N2Cc3cccc(C(=O)Nc4ccc(OC)c(OC)c4)c3C2=O)CC1	PostGolgi ctrl 37.0
COc1ccc(/C(C)=N/NC(=O)c2n[nH]c3c2CCCC3)cc1OC	none (no result: Ecoli tolC, PostGolgi ctrl, E coli WT exp, PLAP act, PostGolgi yeast)
CCN(C(=O)CSc1nnc(Cn2nnc3ccccc32)o1)c1nc(-c2ccccc2)cs1	PostGolgi ctrl 35.1
COC(=O)c1ccc(CSc2nc3ccccc3c(=O)n2Cc2ccco2)o1	PostGolgi ctrl 33.7
COc1cc(NC(=O)c2ccccc2Br)ccc1NC(=O)c1ccco1	none (no result: Ecoli tolC, PostGolgi ctrl, E coli WT exp, PLAP act, PostGolgi yeast)
Cc1cc(C)n(-c2nc(NC(C)C)nc(NC(C)C)n2)n1	Ecoli tolC 87.8
Cn1c(NCCO)nc2c(c1=O)C1(CCCCC1)Cc1ccccc1-2	PostGolgi ctrl 49.7
O=C(CSc1nnc(Cn2nnc3ccccc32)o1)N(Cc1ccc(Cl)cc1)c1ccccc1	none (no result: Ecoli tolC, HePTP inhibitor)
O=C(c1ccc([N+](=O)[O-])cc1)N1CCN(Cc2cccc(Oc3ccccc3)c2)CC1	none (no result: Ecoli tolC, PostGolgi ctrl, E coli WT exp, PLAP act, PostGolgi yeast)

Screening results: PubChem BioAssay, several laboratories
